In experiment [1] the test system is A549. The experiment is described as follows: Antiproliferative activity against human A549 cells after 72 hrs by MTT assay. Format: functional, cell-based. Conditions: A549, 72 h. The essentials: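 A549 cells (2.5 x 10^3/well) in F12K with 10% FBS, seeded overnight, then exposed to a range of doses for 72 h. MTT was added to a final 0.5 mg/ml for 3 h. Formazan was dissolved in DMSO and absorbance read. Triplicates, three experiments; IC50 given as mean of three experiments.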
Background: Tetrazolium dyes change colour on reduction, which living cells bring about.

Experiment [2] has as its system A549. Nature of the experiment: Inhibition of human A549 cell migration at 100 uM after 24 hrs by wound-healing assay. The format is functional, cell-based. The procedure, abridged:
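Confluent A549 monolayers (3 x 10^4 cells seeded overnight, F12K/10% FBS) were scratched with a 200 µl pipette tip and washed. They were incubated at 37 °C in 10% FBS F12K with or without compound, and migration into the wound was photographed at 0 and 24 h.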

Experiment [3] has as its system A549. The experiment is described as follows: Effect on surface oligosaccharide expression in human A549 cells assessed as inhibition of binding of L-PHA-[…] to cell surface at 50 uM after 24 hrs by flow cytometry. Format: functional, cell-based. In general terms: A flow cytometer gives signals particle by particle.
The subject of experiment [4] is A549. Nature of the experiment: Cell cycle arrest in human A549 cells assessed as accumulation at G1 phase at 50 uM after 24 hrs using propidium iodide staining by flow cytometry relative to control. The format is functional. The procedure, abridged:
(§1)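 A549 cells were seeded overnight in F12K/10% FBS, then treated 24 h. They were harvested with trypsin-EDTA, fixed in 70% ethanol at −20 °C for at least 2 h, and treated with RNase A 200 µg/ml at 25 °C for 30 min. Staining was with propidium iodide 50 µg/ml for 30 min at 4 °C. 10,000 nuclei per sample were scored by flow cytometry for G1, S and G2/M percentages. Triplicate, repeated three times.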

Experiment [5] relates to A549. The experiment is described as follows: Cell cycle arrest in human A549 cells assessed as accumulation at G2/M phase at 50 uM after 24 hrs using propidium iodide staining by flow cytometry relative to control. Format: functional. The essentials: as §1
Experiment [6] has as its system A549. The experiment is described as follows: Cell cycle arrest in human A549 cells assessed as accumulation at S phase at 50 uM after 24 hrs using propidium iodide staining by flow cytometry relative to control. Format: functional. The procedure, abridged: as §1
Experiment [7] relates to A549. Nature of the experiment: Induction of apoptosis in human A549 cells at 50 uM after 24 to 72 hrs using annexin V and propidium iodide staining by flow cytometry. The format is functional, cell-based. The procedure, abridged: (§2)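 A549 cells were seeded and, the next day, treated in complete medium at 0, 50 or 100 µM for 24, 48 and 72 h. Cells were collected and washed twice with DPBS, then stained with an annexin V-FITC/propidium iodide kit. Annexin V-positive cells were quantified by flow cytometry. Triplicate, repeated three times.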

Experiment [8] deals with A549. The experiment is described as follows: Induction of apoptosis in human A549 cells at 100 uM after 24 to 72 hrs using annexin V and propidium iodide staining by flow cytometry. The format is functional, cell-based. The procedure, abridged:
as §2

Experiment [9] concerns A549. The experiment is described as follows: Induction of apoptosis in human A549 cells assessed as increased mitochondrial membrane depolarization at 100 uM after 48 hrs using JC-1 dye by flow cytometry. Format: functional, cell-based. The essentials: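 After 48 h exposure, A549 cells were harvested and stained with JC-1. The red-to-green fluorescence shift (green/red ratio) was measured by flow cytometry as mitochondrial depolarisation. Mean ± SD, n=3.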

In experiment [10] the test system is A549. The experiment is described as follows: Inhibition of human A549 cell migration assessed as prevention of actin stress fibre formation at 100 uM after 24 hrs by TRITC-phalloidin staining. The format is functional, cell-based. The essentials: (§3)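 A549 cells on glass coverslips were seeded overnight, then exposed 24 h. They were fixed with 4% paraformaldehyde, permeabilised with 0.1% Triton X-100, blocked with 1% BSA, and stained 60 min with TRITC-phalloidin for F-actin. Stress fibres were examined by confocal microscopy (100x oil). Repeated three times.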

Experiment [11] has as its system A549. The experiment is described as follows: Inhibition of human A549 cell migration assessed as disruption of actin assembly at 100 uM after 24 hrs by TRITC-phalloidin staining. Format: functional, cell-based. The procedure, abridged: as §3
Experiment [12] concerns A549. The experiment is described as follows: Cell cycle arrest in human A549 cells assessed as accumulation at G1 phase at 100 uM after 24 hrs using propidium iodide staining by flow cytometry relative to control. The format is functional. The essentials: as §1
In experiment [13] the test system is A549. The experiment is described as follows: Cell cycle arrest in human A549 cells assessed as accumulation at G2/M phase at 100 uM after 24 hrs using propidium iodide staining by flow cytometry relative to control. Format: functional. The essentials:
as §1

The subject of experiment [14] is A549. The experiment is described as follows: Cell cycle arrest in human A549 cells assessed as accumulation at S phase at 100 uM after 24 hrs using propidium iodide staining by flow cytometry relative to control. Format: functional. The procedure, abridged: as §1

Structures are written as SMILES. Activity calls are given as the source filed them. No cut-off for these calls is given here.

For orientation: IC50 means the concentration that inhibits the measured activity by half.

Regarding `C#Cc1cccc(OC)c1`, in the experiment on A549 [1], the IC50 is greater than 1000 µM. In the experiment on A549 [2], the inhibition result was “inactive”.
As to `C#Cc1cccc(OCCCCCCCCN2C[C@H](O)[C@@H](O)[C@H](O)[C@H]2CO)c1`, the inhibition entry with A549 [3], in the experiment with A549 [2], in the experiment on A549 [10] and in the experiment with A549 [11] was “Active” throughout. Also, 51.2 µM corresponded to half-maximal inhibition in the experiment with A549 [1] (IC50). For the same compound, the Activity is listed as 77.69% in the experiment on A549 [4]; 9.97% in the experiment with A549 [5]; 13.93% with A549 [6]; 89.1% in the experiment with A549 [12]; 5.44% in the experiment on A549 [13]; 4.85% with A549 [14]. Also, the result with A549 [7], in the experiment with A549 [8] and with A549 [9] was Active.
Take `OC[C@H]1NC[C@H](O)[C@@H](O)[C@@H]1O` [DUVOGLUSTAT]: the inhibition result in the experiment on A549 [3] is “Active”. For the same compound, the IC50 in the experiment with A549 [1] is greater than 1000 µM. Moreover, the inhibition result in the experiment on A549 [2] was “inactive”.

These data come from ChEMBL document CHEMBL1287725, “N-(8-(3-ethynylphenoxy)octyl-1-deoxynojirimycin suppresses growth and migration of human lung cancer cells” (Bioorg Med Chem Lett, 2010).
